Data from ChEMBL document CHEMBL4422684, “Identification of novel lysine demethylase 5-selective inhibitors by inhibitor-based fragment merging strategy” (Bioorg Med Chem, 2019).
Activity calls are given as the source filed them. No cut-off for these calls is given here.

How the values were obtained:
[1] = target: T1, Lysine-specific demethylase 5A (Homo sapiens, UniProt P29375); assay: Inhibition of human C-terminal FLAG-tagged KDM5A (1 to 1090 residues) expressed in baculovirus infected Sf9 insect cells using H3(1-21)K4(Me3)-GGK(Biotin)/2-OG as substrate measured after 1 hr by Alphalisa assay
Summary of the method: (§1)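 AlphaLISA demethylase assay in 50 mM HEPES pH 7.5, 0.1% BSA, 0.01% Tween 20 with DMSO. Enzyme and inhibitor combined, then peptide plus 2-OG (50 µM), Fe(II) (5 µM) and ascorbate (100 µM) in the added mix; 1 h at room temperature with shaking.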

[2] = target: Lysine-specific demethylase 5B (Homo sapiens, UniProt Q9UGL1); assay: Inhibition of human N-terminal FLAG/His-tagged KDM5B (2 to 751 residues) expressed in baculovirus infected Sf9 insect cells using H3(1-21)K4(Me3)-GGK(Biotin)/2-OG as substrate measured after 1 hr by Alphalisa assay; summary of the method: as §1
[3] = target: Lysine-specific demethylase 5C (Homo sapiens, UniProt P41229); assay: Inhibition of full-length human N-terminal FLAG/His-tagged KDM5C (2 to 1560 residues) expressed in baculovirus infected Sf9 insect cells using H3(1-21)K4(Me3)-GGK(Biotin)/2-OG as substrate measured after 1 hr by Alphalisa assay; summary of the method: as §1
[4] = target: T2, Lysine-specific demethylase 6B (Homo sapiens, UniProt O15054); assay: Inhibition of human C-terminal FLAG-tagged KDM6B (1043 to end residues) expressed in baculovirus infected Sf9 insect cells at 50 uM using H3(21-44)-K27(Me3)-GK(Biotin)/2-OG as substrate measured after 1 hr by Alphalisa assay relative to control; summary of the method: as §1
A549 [5] = assay: Inhibition of KDM4 in human A549 cells assessed as increase in H3K9me3 levels up to 25 uM after 48 hrs by Western blot analysis; type: cell-based
Summary of the method: (§2)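 A549 cells (5 × 10^5 per 2 mL well, RPMI1640 with 10% heat-inactivated FBS) exposed 48 h to compounds at 1, 5 or 25 µM. SDS lysates normalised by BCA, separated on 5-20% SDS-PAGE, blotted to PVDF, blocked in 5% milk/TBS-T, probed for H3K4me3, H3K9me3, H3K27me3 and total H3, detected by HRP chemiluminescence.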

A549 [6] = assay: Inhibition of KDM6 in human A549 cells assessed as increase in […] levels up to 25 uM after 48 hrs by Western blot analysis; type: cell-based; summary of the method: as §2
A549 [7] = assay: Growth inhibition of human A549 cells at 50 uM after 72 hrs by Alamar blue staining based fluorescence assay; type: functional, cell-based
Summary of the method: (§3)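 A549 or MDA-MB-231 cells seeded at 2 × 10^3 per well, left 24 h at 37 °C, then given compounds in medium for 72 h at 37 °C, 5% CO2. AlamarBlue added for a further 3 h at 37 °C; fluorescence read at ex 540/em 590 nm and % growth calculated from it. A549 in RPMI1640/10% FBS; MDA-MB-231 in L-15 with 2 mM glutamine/10% FBS.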

A549 [8] = assay: Growth inhibition of human A549 cells after 72 hrs by Alamar blue staining based fluorescence assay; type: functional; settings: A549, 72 h; summary of the method: as §3
MDA-MB-231 = assay: Growth inhibition of human MDA-MB-231 cells at 50 uM after 72 hrs by Alamar blue staining based fluorescence assay; type: functional, cell-based; summary of the method: as §3
[9] = target: T1, Lysine-specific demethylase 5A; assay: Inhibition of human C-terminal FLAG-tagged KDM5A (1 to 1090 residues) expressed in baculovirus infected Sf9 insect cells at 1 uM using H3(1-21)K4(Me3)-GGK(Biotin)/2-OG as substrate measured after 1 hr by Alphalisa assay relative to control; summary of the method: as §1
[10] = target: T3, Lysine-specific demethylase 3A (Homo sapiens) (UniProt Q9Y4C1); assay: Inhibition of human N-terminal FLAG-tagged KDM3A (2 to 1321 residues) expressed in baculovirus infected Sf9 insect cells at 50 uM using H3(1-21)K9(Me1)-GGK(Biotin)/2-OG as substrate measured after 1 hr by Alphalisa assay relative to control; summary of the method: as §1
T3 sequence (whole entry): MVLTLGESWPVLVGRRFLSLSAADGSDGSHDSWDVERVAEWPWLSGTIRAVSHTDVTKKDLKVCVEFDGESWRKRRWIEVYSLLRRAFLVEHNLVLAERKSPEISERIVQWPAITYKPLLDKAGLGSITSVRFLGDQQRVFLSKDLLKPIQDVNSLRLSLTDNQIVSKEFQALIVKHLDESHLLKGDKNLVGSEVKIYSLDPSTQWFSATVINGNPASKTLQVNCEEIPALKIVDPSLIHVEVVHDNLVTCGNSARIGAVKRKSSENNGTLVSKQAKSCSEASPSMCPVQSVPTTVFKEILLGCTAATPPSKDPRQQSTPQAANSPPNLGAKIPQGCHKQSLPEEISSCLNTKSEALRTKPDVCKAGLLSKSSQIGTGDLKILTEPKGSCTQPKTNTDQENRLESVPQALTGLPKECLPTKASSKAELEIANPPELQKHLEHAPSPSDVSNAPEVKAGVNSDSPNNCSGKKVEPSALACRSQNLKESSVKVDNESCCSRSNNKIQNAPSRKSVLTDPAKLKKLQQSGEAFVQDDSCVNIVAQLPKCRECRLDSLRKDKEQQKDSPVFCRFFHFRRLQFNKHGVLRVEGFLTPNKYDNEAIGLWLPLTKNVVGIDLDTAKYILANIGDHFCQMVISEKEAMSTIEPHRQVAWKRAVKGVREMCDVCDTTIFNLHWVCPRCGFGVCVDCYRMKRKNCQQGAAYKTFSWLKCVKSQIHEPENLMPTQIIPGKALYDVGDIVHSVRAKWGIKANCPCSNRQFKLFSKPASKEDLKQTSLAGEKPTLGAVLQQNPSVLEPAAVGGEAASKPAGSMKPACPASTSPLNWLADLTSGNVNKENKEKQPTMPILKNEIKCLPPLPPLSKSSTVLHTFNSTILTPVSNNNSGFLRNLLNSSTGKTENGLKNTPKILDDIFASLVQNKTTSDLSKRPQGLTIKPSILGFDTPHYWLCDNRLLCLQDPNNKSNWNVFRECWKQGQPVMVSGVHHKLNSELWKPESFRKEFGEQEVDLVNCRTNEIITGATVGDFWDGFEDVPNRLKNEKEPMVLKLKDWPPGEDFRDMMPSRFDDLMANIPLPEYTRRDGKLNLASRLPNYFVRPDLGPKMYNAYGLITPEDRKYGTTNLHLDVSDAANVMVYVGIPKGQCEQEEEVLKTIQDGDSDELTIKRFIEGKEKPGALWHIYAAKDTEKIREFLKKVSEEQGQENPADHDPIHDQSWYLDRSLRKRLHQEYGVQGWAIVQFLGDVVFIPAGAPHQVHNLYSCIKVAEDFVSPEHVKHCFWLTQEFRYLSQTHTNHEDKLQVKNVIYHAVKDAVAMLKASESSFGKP

[11] = target: T2, Lysine-specific demethylase 6B; assay: Inhibition of human C-terminal FLAG-tagged KDM6B (1043 to end residues) expressed in baculovirus infected Sf9 insect cells using H3(21-44)-K27(Me3)-GK(Biotin)/2-OG as substrate measured after 1 hr by Alphalisa assay; summary of the method: as §1

T2 sequence (O15054 whole entry): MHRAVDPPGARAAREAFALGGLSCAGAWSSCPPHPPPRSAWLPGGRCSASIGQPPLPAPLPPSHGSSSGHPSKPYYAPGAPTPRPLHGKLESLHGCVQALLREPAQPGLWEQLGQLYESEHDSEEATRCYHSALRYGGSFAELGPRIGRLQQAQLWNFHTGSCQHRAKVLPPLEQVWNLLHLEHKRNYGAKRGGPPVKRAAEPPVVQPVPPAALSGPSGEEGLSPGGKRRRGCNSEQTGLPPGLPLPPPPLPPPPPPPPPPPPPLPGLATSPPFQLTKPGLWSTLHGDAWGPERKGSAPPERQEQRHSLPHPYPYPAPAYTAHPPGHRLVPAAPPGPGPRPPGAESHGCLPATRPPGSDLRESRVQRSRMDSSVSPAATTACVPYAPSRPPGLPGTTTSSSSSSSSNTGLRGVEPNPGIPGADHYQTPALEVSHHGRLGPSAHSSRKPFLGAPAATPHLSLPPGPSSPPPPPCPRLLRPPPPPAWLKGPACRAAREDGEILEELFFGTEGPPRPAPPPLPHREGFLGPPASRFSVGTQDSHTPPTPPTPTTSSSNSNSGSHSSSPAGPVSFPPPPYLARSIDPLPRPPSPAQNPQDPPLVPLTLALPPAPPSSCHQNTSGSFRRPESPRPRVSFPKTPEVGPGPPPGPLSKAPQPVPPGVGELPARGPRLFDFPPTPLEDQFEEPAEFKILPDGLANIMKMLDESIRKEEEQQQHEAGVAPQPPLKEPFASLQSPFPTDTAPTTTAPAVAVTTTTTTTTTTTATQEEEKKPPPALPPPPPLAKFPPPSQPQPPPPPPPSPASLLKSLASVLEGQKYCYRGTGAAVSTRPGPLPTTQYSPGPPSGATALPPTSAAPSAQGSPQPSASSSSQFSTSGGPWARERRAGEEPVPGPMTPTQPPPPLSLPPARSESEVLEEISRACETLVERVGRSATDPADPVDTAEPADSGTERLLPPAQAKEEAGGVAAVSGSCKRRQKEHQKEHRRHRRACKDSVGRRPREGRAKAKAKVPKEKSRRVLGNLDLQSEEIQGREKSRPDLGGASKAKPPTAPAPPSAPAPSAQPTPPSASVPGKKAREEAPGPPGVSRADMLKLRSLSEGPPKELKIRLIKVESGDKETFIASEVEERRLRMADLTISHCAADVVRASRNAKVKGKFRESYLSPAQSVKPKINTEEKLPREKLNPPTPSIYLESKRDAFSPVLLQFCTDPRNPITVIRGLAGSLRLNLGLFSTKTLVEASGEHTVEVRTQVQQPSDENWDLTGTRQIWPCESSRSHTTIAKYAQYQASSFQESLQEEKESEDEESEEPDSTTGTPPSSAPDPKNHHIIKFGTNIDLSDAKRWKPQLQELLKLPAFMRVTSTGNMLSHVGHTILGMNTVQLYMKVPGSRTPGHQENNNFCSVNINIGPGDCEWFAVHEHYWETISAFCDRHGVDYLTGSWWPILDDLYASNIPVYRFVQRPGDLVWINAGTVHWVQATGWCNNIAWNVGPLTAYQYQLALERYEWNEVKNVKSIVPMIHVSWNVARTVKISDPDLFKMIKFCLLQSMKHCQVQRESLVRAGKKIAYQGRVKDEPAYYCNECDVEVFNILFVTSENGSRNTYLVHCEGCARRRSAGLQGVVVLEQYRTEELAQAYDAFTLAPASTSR
Sequence of Lysine-specific demethylase 5B (Q9UGL1 whole entry, the tested form may be a part): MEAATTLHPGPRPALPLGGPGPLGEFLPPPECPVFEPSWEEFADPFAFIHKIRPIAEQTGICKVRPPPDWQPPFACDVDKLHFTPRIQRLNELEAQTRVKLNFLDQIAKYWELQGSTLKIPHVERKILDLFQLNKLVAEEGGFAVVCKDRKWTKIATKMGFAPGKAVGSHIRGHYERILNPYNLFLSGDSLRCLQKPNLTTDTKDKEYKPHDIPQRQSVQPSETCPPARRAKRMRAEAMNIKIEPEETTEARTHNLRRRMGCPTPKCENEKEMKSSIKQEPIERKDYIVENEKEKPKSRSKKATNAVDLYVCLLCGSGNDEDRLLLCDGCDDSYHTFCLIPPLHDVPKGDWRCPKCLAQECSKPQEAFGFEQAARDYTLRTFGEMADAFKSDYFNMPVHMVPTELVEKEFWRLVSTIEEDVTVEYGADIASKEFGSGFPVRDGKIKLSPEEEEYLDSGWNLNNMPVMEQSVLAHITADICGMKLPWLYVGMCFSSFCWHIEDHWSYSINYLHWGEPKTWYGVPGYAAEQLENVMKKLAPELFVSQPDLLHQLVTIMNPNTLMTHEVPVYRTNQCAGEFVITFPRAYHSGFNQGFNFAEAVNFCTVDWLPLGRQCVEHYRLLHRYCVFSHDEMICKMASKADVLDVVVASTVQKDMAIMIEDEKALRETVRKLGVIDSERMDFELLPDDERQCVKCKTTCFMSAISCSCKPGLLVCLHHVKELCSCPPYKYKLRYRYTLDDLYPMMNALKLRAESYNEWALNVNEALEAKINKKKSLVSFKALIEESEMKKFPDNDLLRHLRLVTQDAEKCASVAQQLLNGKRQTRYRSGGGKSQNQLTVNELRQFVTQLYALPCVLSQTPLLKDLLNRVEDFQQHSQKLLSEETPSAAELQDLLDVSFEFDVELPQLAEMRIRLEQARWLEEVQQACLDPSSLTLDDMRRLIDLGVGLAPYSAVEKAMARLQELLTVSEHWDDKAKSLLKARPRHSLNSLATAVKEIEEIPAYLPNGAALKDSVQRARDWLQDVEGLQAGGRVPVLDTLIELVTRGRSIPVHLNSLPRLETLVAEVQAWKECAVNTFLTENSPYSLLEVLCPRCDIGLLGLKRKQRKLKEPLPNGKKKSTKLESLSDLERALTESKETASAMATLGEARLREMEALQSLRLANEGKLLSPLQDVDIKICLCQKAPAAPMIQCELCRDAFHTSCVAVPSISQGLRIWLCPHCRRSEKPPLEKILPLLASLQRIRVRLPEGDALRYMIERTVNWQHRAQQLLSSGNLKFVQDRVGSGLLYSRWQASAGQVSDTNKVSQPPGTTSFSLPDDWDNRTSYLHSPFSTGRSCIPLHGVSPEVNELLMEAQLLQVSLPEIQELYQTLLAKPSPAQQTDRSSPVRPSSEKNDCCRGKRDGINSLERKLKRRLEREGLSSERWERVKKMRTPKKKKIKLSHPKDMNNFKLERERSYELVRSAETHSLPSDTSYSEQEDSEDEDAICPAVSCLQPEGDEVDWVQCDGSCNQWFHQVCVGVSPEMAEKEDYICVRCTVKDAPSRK
T1 sequence (P29375 whole entry, the tested form may be a part): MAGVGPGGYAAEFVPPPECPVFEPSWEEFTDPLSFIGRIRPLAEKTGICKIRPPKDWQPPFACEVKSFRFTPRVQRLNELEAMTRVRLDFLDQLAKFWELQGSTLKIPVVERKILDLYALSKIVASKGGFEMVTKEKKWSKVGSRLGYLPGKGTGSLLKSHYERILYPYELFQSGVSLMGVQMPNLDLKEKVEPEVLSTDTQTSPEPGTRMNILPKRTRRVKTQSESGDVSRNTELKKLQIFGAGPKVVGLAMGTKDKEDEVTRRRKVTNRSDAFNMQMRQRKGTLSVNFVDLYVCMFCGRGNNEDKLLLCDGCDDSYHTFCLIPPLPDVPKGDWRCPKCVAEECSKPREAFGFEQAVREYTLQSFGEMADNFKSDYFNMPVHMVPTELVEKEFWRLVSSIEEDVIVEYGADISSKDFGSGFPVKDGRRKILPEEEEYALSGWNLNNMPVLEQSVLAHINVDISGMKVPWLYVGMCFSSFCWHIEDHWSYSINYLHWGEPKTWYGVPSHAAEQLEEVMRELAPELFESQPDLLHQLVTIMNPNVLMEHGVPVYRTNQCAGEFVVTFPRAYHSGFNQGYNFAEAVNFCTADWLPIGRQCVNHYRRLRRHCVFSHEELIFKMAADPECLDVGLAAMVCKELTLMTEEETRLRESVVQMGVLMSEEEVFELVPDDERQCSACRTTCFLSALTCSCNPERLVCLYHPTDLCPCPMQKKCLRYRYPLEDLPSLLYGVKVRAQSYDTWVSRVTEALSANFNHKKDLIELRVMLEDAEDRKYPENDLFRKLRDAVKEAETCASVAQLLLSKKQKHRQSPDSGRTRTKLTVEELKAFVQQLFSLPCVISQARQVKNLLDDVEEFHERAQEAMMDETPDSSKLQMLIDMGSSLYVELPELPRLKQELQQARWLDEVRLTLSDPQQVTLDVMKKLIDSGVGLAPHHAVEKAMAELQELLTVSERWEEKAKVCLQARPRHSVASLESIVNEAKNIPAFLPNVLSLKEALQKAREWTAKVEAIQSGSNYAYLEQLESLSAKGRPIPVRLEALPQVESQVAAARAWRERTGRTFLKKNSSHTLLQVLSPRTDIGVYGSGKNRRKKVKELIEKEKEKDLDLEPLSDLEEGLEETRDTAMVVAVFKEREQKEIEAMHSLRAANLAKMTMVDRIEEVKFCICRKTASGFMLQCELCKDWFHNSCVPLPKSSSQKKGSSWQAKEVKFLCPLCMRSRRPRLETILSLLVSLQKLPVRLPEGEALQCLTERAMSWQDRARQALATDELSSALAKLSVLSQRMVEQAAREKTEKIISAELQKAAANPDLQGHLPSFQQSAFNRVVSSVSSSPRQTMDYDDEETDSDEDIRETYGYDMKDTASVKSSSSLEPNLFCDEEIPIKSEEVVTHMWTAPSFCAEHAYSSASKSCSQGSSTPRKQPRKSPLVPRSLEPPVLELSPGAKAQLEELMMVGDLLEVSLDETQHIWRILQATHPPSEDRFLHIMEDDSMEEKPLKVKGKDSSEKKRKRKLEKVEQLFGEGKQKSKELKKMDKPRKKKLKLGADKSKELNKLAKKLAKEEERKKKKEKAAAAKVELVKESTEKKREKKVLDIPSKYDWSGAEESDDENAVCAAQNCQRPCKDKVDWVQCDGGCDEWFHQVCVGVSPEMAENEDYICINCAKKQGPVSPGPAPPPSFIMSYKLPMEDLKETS

| Structure (SMILES) | IC50 [1] [nM] | IC50 [2] [nM] | IC50 [3] [nM] | inhibition [4] [%] | inhibition (A549 [5]) | inhibition (A549 [6]) | growth inhibition (GI) (A549 [7]) | GI50 (A549 [8]) [µM] | growth inhibition (GI) (MDA-MB-231) | inhibition [9] [%] | inhibition [10] [%] | IC50 [11] [µM] |
| --- | --- | --- | --- | --- | --- | --- | --- | --- | --- | --- | --- | --- |
| CCCCCCN(C)CCc1ccc(-c2[nH]c3c(C#N)cnn3c(=O)c2C(C)C)cc1 | 4.37 | 1.34 | 6.24 | 22.7 | inactive | inactive | Active | 29.6 | Active |  |  |  |
| CCCCCN(C)CCCCC(=O)N(O)CCC(=O)O | 2700 | 9240 | 28900 | 17.8 |  |  |  |  |  | 30.8 | 30.1 |  |
| CCCCCCN(C)Cc1ccc(-c2[nH]c3c(C#N)cnn3c(=O)c2C(C)C)cc1 | 22.7 | 51.1 | 5.84 | 29.1 | inactive | inactive | Active | 40 | Active | 97.9 | 61.5 | > 50 |
| CC(C)c1c(-c2ccccc2)[nH]c2c(C#N)cnn2c1=O |  | 337 | 3010 |  |  |  | inactive | > 50 | Active | 68.9 | 31.9 | 14.3 |
